Assay [1] can be described thus: inhibitors of TNFa-induced NFkB p65 translocation, primary screen, imaging, HUVEC, MLSMR starter and 10KST1 sets (AID 438;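 active = inhibition above 20% together with a positive visual image hit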;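 note: compound added about 3h40 before a 20 min TNFalpha stimulation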;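 for inhibition: signal is the nuclear over cytoplasmic p65 intensity ratio per well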). The note with it: HUVEC TNFa-induced p65 nuclear translocation; cell count: measured here: nuclei count (cytotoxicity indicator), at 2.08 µM; inhibition: at 2 µM, stronger effect = higher value, 0% TNFa-plus-vehicle, 100% no-TNFa wells.
A short description of assay [2]: endothelial E-selectin expression blockers – imaging, HUVEC, immunofluorescence, MLSMR starter and 10KST1 sets, primary screen (AID 487;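 active = visually confirmed hit in the image check and inhibition above 20%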;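 for inhibition: signal is fraction of cell area covered by stained E-selectin grains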;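 for nuclei count: 100% = median nuclei count of all wells on the same plate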). The note with it: HUVEC TNFalpha-induced E-selectin immunofluorescence imaging, at 2 µM; inhibition: stronger effect = higher value; nuclei count: measured here: cell number, toxicity.
Assay [3] is described as follows: Primary imaging screen for DUSP6 inhibitors that restore phospho-Erk in transfected HeLa cells, chemical complementation (AID 609;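 active = compounds giving at least 50% inhibition in the cell-based MKP-3 phosphatase rescue imaging test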;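 for inhibition: phospho-Erk level distribution per well compared with pooled transfected vehicle control wells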). The note with it: HeLa MKP-3 transfected, phospho-Erk imaging KS statistic, at 10 µM, cells stimulated with TPA for 15 min.
Assay [4] deals with Dual specificity protein phosphatase 6 (Homo sapiens) (UniProt Q16828). The assay is described as above. The note with it: HeLa MKP-3 transfected, phospho-Erk imaging KS statistic; at 10 µM; stronger effect = higher value; cells stimulated with TPA for 15 min.
For assay [5], the target named is Voltage-gated potassium channel subunit beta-2 (Rattus norvegicus) (UniProt P62483). The assay can be described thus: inhibitors of rat Kvbeta2 reductase activity – biochemical, NADPH fluorescence, primary screen (AID 622;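 active = fluorescence slope higher than the sample average by over 3 SD, cut at about -0.22 in these data, passing the limit was not always enough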;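 note: slope of raw intensity against log time taken from 70 to 1610 s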). The following applies: recombinant KvBeta, 4-cyanobenzaldehyde reduction, at 10 µM, stronger effect = higher value.
The target is the same in assay [6]. Description: enhancers of rat Kvbeta2 NADPH turnover – biochemical, NADPH fluorescence, primary screen (AID 623;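 active = NADPH fluorescence slope more negative than the mean of all samples by about 3 SD, 99.7% confidence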;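 note: fluorescence intensity change per second fitted from 20 to 320 s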). The note with it: Recombinant KvBeta, NADPH fluorescence decrease slope, 10 min; at 10 µM; stronger effect = lower value.
The target in assay [7] is Alpha-2C adrenergic receptor (Homo sapiens) (UniProt P18825). The assay can be described thus: compounds altering alpha2C-coupled GIRK flux – cell-based, HEK293 alpha2C/GIRK1/2, thallium flux, primary screen (AID 624;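 active = fluorescence slope after compound addition differing from the mean of all screened samples at 99.7% confidence, in either direction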;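 note: slope of fluorescence ratio to pre-addition baseline per second over 15 to 24 s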). The following applies: thallium flux BTC fluorescence, at 10 µM, actives lie on both sides.
Assay [8] is described as follows: inhibitors of larval lipid processing in zebrafish, primary screen, whole organism, PED6 fluorescence, gall bladder and intestine (AID 686;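 active = a full or partial loss of lipid-probe fluorescence in the fish gall bladder, intestine or both, judged by eye; inactive = no fluorescence loss, or compound toxic to the fish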;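 note: larvae 5 to 7 days old with five fish per well; signal comes from phospholipase A2 cleavage of quenched PED6 carried via bile; overnight exposure to compound and PED6 before scoring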). The following applies: Zebrafish larvae PED6 lipid processing, fluorescence scoring; screened at 20 µM (by protocol). In short, it runs like this:
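Also added: quenched phospholipase substrate PED6, 100 nM final, ingested by larvae; System: zebrafish larvae, 5-7 d; Quantity: 5 larvae per well; Compound: 20 µM single dose; Schedule: overnight compound and PED6 incubation; Read-out: visual per-well fluorescence inhibition score; Measured by: By-eye fluorescence microscopy; Medium: E3.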

A short description of assay [9]: loss of swimming-algae plug formation – whole organism, Chlamydomonas reinhardtii, WT vs cilia-less mutant, absorbance, 96-well, primary screen (AID 463189).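 Note: 0% = wild type cc124 cells in DMSO and 100% = ciliumless bld1 mutant cells.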 The following applies: Chlamydomonas reinhardtii gravitaxis, OD600 absorbance, 2 days; at 10 µM; stronger effect = higher value.
Where [10] appears, read: measured here: cell density z-score.
Setting [11] is: measured here: nuclear c-Myc green intensity z-score.
[12] abbreviates: measured here: nuclear pErk red intensity z-score, stronger effect = higher value.

The text below walks through data of PubChem BioAssay.

The source made the active and inactive calls.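 Rule for the calls, unless noted: active = inhibition at or above 50% relative to wild type and mutant plate controls; inactive = inhibition below 50%.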

Voltage-gated potassium channel subunit beta-2 (Rattus norvegicus), sequence (P62483 whole entry, looked up): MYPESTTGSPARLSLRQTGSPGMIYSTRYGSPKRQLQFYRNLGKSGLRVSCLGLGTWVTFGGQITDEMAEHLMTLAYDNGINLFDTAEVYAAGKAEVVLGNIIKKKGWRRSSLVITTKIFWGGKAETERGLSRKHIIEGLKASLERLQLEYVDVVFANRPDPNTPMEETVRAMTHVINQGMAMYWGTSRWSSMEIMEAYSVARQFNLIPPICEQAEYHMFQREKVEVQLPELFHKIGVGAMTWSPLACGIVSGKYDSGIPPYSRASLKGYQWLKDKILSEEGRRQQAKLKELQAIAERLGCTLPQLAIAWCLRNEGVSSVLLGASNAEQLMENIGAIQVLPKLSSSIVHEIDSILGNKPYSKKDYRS
Dual specificity protein phosphatase 6 (Homo sapiens), sequence (Q16828 whole entry, looked up): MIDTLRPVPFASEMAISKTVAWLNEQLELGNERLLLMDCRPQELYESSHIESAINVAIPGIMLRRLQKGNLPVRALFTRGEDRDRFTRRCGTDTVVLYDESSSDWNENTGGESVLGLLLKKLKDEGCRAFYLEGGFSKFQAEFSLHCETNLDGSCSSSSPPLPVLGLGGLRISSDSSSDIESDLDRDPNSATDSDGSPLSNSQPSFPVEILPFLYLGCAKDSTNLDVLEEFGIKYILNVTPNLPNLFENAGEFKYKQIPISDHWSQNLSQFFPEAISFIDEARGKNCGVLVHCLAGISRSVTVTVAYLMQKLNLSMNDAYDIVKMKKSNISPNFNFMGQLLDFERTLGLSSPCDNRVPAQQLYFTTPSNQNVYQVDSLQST
Alpha-2C adrenergic receptor (Homo sapiens), sequence (P18825 whole entry, looked up): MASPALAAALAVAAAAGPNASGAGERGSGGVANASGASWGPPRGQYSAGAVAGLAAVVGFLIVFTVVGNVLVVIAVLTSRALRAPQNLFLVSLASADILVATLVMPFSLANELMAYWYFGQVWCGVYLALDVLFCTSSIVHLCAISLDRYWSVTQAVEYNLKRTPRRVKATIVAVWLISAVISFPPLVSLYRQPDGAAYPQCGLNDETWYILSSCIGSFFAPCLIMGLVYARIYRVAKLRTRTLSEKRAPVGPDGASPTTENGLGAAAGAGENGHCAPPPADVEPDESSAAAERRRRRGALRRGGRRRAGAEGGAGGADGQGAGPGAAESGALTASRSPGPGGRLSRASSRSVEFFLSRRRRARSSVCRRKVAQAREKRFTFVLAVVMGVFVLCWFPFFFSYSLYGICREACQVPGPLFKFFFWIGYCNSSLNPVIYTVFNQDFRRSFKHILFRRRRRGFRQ

Regarding `Cc1ccc(N(CC(=O)O)C2SC(=O)NC2=O)cc1` (stereo unspecified), the cell count in assay [1] amounted to 529. Moreover, the inhibition in assay [1] is -12.4% (inactive); in [2], -72.5% (inactive); in assay [4] it was 18.2% (inactive); in [9], 31.2% (inactive). The nuclei count in assay [2] was 142%. Further, the z-score is 0.0556 in [3] (setting [10]), 0.578 in assay [3] (setting [11]) and -1.85 in [3] (setting [12]). Also, the fluorescence slope in [5] was -0.507 (inactive). Besides, the NADPH fluorescence slope in assay [6] is -2.2e-05 (inactive). Besides, the slope in [7] is 0.00492 (inactive). Also, the compound was classed as inactive in [8].

`Cc1ccc(C2CC(C(F)(F)F)n3ncc(C(N)=O)c3N2)cc1` (stereo unspecified): the cell count in assay [1] came out at 506. Besides, the inhibition in assay [1] is -1.3% (inactive); in assay [2], 4.8% (inactive); in assay [4] it was -7.79% (inactive); in assay [9] it was 16.3% (inactive). Further, the nuclei count in assay [2] is 124%. The z-score in [3] (setting [10]) was -0.204; in assay [3] (setting [11]), -0.144; in [3] (setting [12]) it was 1.07. Besides, the fluorescence slope in assay [5] is -0.5 (inactive). Further, the NADPH fluorescence slope in [6] is -8.2e-05 (inactive). Further, the slope in assay [7] was 0.00506 (inactive). Further, in assay [8], the compound was called inactive.

`COc1ccccc1N1CCN(C2CCN(C(=O)c3cc(OC)c(OC)c(OC)c3)CC2)CC1`: the cell count in assay [1] is 454. The inhibition in assay [1] is -8.3% (inactive); in assay [2], -122% (inactive); in assay [4], -3.95% (inactive); in assay [9], -0.971% (inactive). This compound also gave a nuclei count in assay [2] of 170%. Moreover, the z-score is 0.498 in assay [3] (setting [10]), -1.6 in assay [3] (setting [11]) and 1.25 in [3] (setting [12]). Further, the fluorescence slope in [5] was -0.32 (inactive). In assay [6], the NADPH fluorescence slope was 2.2e-05 (inactive). Moreover, in [7], the slope is 0.0055 (inactive). Also, in assay [8], the compound was classed as inactive.

`Cc1ccc2[nH]c3c(N4CCN(Cc5ccc6c(c5)OCO6)CC4)ncnc3c2c1`: the cell count in assay [1] amounted to 390. Further, the inhibition was -21.4% (inactive) in assay [1], -47.6% (inactive) in assay [2], -3.5% (inactive) in assay [4] and 140% (active) in [9]. In [2], this compound yielded a nuclei count of 168%. Besides, the z-score in [3] (setting [10]) is -0.222; in assay [3] (setting [11]), 0.595; in assay [3] (setting [12]), -3.73. Besides, the fluorescence slope in [5] was -0.396 (inactive). In addition, the NADPH fluorescence slope in assay [6] is -0.000159 (inactive). Also, the slope in [7] is 0.00427 (inactive). In addition, in assay [8], the outcome was “inactive; toxic”.

With `CCOc1ccc(Cn2c(O)cc(=O)[nH]c2=O)cc1`, the cell count in assay [1] came out at 530. Also, the inhibition in assay [1] was 1.9% (inactive); in [2] it was -97.4% (inactive); in assay [4] it was 14% (inactive); in [9], -15% (inactive). Moreover, the nuclei count in assay [2] is 190%. Further, the z-score in assay [3] (setting [10]) was 0.509; in assay [3] (setting [11]) it was 0.944; in [3] (setting [12]) it was -0.603. In addition, in assay [5], the fluorescence slope is -0.322 (inactive). The NADPH fluorescence slope in [6] is 9.9e-06 (inactive). Further, the slope in [7] is 0.00555 (inactive). In addition, in assay [8], the call was inactive.

In the case of `CCOC(=O)c1[nH]c2ccc(Br)cc2c1NC(=O)CCN1CCN(C(=O)OCC)CC1`, the cell count in assay [1] was determined as 545. The inhibition in assay [1] is -23.3% (inactive); in assay [2] it was -94.6% (inactive); in assay [4], -7.86% (inactive); in assay [9], 18.6% (inactive). Moreover, in assay [2], the nuclei count stood at 158%. Moreover, the results for the z-score in assay [3] (setting [10]), in assay [3] (setting [11]) and in [3] (setting [12]) were -0.326, -0.22 and -0.0275, respectively. Besides, the fluorescence slope in [5] was -0.522 (inactive). The NADPH fluorescence slope in [6] is -4.7e-05 (inactive). Also, the slope in assay [7] was 0.00482 (inactive). In assay [8], the call was inactive.

On to `Nc1c(C(=O)NCC2CCCO2)c2nc3ccccc3nc2n1/N=C/c1ccncc1` (stereo unspecified), for which the cell count in assay [1] amounted to 470. Moreover, the inhibition was -2.9% (inactive) in [1], -109% (inactive) in assay [2], 22.8% (inactive) in assay [4] and -25.5% (inactive) in assay [9]. Besides, the nuclei count in [2] was found to be 110%. The values for the z-score in assay [3] (setting [10]), in assay [3] (setting [11]) and in [3] (setting [12]) were 1.93, -0.485 and 0.517, respectively. Besides, the fluorescence slope in assay [5] was -0.507 (inactive). Moreover, the NADPH fluorescence slope in assay [6] was -3.7e-05 (inactive). In [7], the slope is 0.00723 (inactive). For the same compound, in [8], the compound was classed as inactive.

Usually inhibition stands for the change of the read-out against control, counted positive when it falls.
